Data reported in article PMC9104225 (ACS chemical biology, 2021).
Residues, ends and D or L forms follow the SMILES beside them. *: point of attachment. AMC = Cc1cc(=O)oc2cc(N*)ccc12; Cbz = O=C(OCc1ccccc1)*

What was measured:
[1] = molecular target: cathepsin B activity in human neuroblastoma cell lysate (Homo sapiens, UniProt P07858); test: Cathepsin B activity in neuroblastoma cell homogenate in presence of inhibitors; format: biochemical; conditions: 1 μM inhibitor; SHSY5Y homogenate; Z-Arg-Arg-AMC substrate; pH 5.5
Procedure, shortened: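 SHSY5Y cells were grown in 50% MEMalpha/50% F12-K with 10% heat-inactivated FBS at 37 °C under 5% CO2. They were collected in 0.32 M sucrose and freeze-thawed to give homogenate. CA-074-sensitive activity was taken as cathepsin B. Protein was measured by DC assay. Output is nmol AMC/μg/min, mean ± SD, Student's t-test.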

[2] = molecular target: T1, cathepsin B (Homo sapiens, UniProt P07858); test: pH profile of cathepsin B activity with peptide-AMC substrates; format: biochemical; conditions: substrate 60 μM, pH 2 to 9
Procedure, shortened: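 Activated cathepsin B (0.04 ng/μL) was run with 60 μM of each peptide-AMC substrate. Buffers were 50 mM citrate phosphate at pH 2.2–7.4 in 0.4-unit steps plus pH 7.2, and 50 mM Tris-HCl at pH 7.4–9.0. Assays ran at 25 °C with ex360/em460. Activity was taken as RFU/sec, the highest slope over 10 consecutive readings. Results are mean ± SEM, n=3.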

[3] = molecular target: T2, Cathepsin L (Homo sapiens, UniProt P07711); test: Specificity of peptide-AMC substrates: cleavage by cathepsin L; format: biochemical
[4] = molecular target: T3, Cathepsin V (Homo sapiens, UniProt O60911); test: Specificity of peptide-AMC substrates: cleavage by cathepsin V; format: biochemical
[5] = molecular target: T1, cathepsin B; test: Cathepsin B inhibition, fluorogenic assay with Z-Phe-Arg-AMC substrate; format: biochemical; conditions: for reduction of cathepsin B activity with Z-Phe-Arg-AMC as substrate: 64 nM inhibitor; for Ki: irreversible inhibitor KI, mean ± SD
[6] = molecular target: Cathepsin C (Homo sapiens, UniProt P53634); test: Specificity of inhibitors: cathepsin C activity with Gly-Arg-AMC; format: biochemical; conditions: for IC50: Cathepsin C, without pre-incubation
[7] = molecular target: Cathepsin H (Homo sapiens, UniProt P09668); test: Specificity of inhibitors: cathepsin H activity with Arg-AMC; format: biochemical
[8] = molecular target: T4, Cathepsin K (Homo sapiens, UniProt P43235); test: Specificity of inhibitors: cathepsin K activity with Z-Phe-Arg-AMC; format: biochemical; conditions: for % inhibition: pH 4.6, at 16 μM (16,000 nM) inhibitor
T4 sequence (P43235 115-329): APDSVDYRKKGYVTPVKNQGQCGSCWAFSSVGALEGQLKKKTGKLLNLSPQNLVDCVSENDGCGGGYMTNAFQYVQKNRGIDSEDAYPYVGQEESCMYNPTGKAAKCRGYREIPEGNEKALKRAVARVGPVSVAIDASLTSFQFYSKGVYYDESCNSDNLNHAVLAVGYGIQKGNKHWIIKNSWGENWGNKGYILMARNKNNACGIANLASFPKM

[9] = molecular target: T2, Cathepsin L; test: Specificity of inhibitors: cathepsin L activity with Z-Phe-Arg-AMC; format: biochemical; conditions: for IC50: pH 4.6, without pre-incubation
[10] = molecular target: Cathepsin S (Homo sapiens, UniProt P25774); test: Specificity of inhibitors: cathepsin S activity with Z-Phe-Arg-AMC; format: biochemical; conditions: for IC50 / % inhibition: Cathepsin S; for IC50: without pre-incubation; for % inhibition: at 16 μM (16,000 nM) inhibitor
[11] = molecular target: T3, Cathepsin V; test: Specificity of inhibitors: cathepsin V activity with Z-Phe-Arg-AMC; format: biochemical; conditions: for IC50: without pre-incubation
[12] = molecular target: Cathepsin X (Homo sapiens, UniProt Q9UBR2); format: biochemical; conditions: pH 4.6, without pre-incubation
[13] = molecular target: intracellular cathepsin B in SHSY5Y human neuroblastoma cells (Homo sapiens, UniProt P07858); format: cell-based; conditions: 50 μM, 6 hrs
Procedure, shortened: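 Intact SHSY5Y cells were treated with test compound for 6 h at 37 °C. They were washed 3× in PBS, homogenised in 0.32 M sucrose and freeze-thawed. Cathepsin B activity was taken as the CA-074-sensitive fraction, normalised to DC-assay protein. Output is nmol AMC/μg/min, mean + SD, n=6, t-test.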

[14] = cathepsin B, pH 4.6, without preincubation, Z-Phe-Arg-AMC 40 μM
[15] = cathepsin B, pH 7.2, without preincubation, Z-Phe-Arg-AMC 40 μM
[16] = pH not stated in the sentence for Z-Glu-Lys-AMC, pH 4.6 for Z-Phe-Arg-AMC

Chain of Cathepsin C (P53634 25-134 limits assumed): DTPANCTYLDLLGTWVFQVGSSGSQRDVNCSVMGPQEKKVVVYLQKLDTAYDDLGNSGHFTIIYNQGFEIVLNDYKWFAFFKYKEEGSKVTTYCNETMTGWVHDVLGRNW
Chain of Cathepsin C (P53634 231-394 limits assumed): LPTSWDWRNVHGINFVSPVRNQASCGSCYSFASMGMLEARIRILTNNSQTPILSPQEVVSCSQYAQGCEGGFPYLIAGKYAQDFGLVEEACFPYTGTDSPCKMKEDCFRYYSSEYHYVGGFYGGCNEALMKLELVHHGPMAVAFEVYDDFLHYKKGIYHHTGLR
Chain of Cathepsin C (P53634 395-463 limits assumed): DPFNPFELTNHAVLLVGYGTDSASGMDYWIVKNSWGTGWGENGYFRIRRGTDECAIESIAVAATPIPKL
T3 sequence (O60911 114-334): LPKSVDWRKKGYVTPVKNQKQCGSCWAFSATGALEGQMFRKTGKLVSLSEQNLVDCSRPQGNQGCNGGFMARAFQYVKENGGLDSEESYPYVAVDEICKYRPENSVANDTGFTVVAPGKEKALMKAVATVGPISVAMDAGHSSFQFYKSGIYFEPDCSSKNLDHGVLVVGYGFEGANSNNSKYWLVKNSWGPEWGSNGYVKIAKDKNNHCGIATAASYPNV
Chain of Cathepsin S (P25774 115-331): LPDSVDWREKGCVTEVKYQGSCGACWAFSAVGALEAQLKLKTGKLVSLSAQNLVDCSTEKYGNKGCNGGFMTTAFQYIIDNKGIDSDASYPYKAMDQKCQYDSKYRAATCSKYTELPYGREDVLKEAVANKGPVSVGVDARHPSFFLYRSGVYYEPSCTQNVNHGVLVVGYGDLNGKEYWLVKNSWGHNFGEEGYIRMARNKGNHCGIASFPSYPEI
Chain of Cathepsin H (P09668 116-335 limits assumed, other chains not shown): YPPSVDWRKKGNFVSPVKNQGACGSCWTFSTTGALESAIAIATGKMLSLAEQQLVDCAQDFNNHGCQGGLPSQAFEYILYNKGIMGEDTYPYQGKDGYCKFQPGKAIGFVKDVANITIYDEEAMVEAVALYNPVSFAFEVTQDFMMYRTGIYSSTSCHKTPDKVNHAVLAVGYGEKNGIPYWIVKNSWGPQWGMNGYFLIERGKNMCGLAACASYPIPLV
T2 sequence (P07711 114-333): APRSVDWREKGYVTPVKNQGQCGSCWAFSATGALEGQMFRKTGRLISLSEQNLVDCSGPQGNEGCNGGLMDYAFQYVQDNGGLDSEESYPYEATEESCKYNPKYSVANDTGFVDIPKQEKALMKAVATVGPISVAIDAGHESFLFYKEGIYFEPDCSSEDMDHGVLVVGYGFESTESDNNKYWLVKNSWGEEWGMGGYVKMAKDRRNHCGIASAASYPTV
Chain of Cathepsin X (Q9UBR2 62-303): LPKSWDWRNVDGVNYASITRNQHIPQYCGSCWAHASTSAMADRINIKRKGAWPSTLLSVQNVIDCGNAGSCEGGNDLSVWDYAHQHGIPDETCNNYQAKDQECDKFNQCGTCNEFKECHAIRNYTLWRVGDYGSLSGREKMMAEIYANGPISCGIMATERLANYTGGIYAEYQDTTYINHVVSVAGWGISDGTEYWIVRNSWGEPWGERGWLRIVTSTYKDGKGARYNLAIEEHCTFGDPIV

SMILES	inhibition of proteolytic (cathepsin B) activity in cell lysate [1]	pH of maximal (optimal) hydrolysis by cathepsin B [2] [pH]	kinact/KI ([5]; cathepsin B, pH 4.6) [M⁻¹ s⁻¹]	Ki ([5]; cathepsin B, pH 4.6) [µM]	IC50 [5, 14] [µM]	kinact/KI ([5]; cathepsin B, pH 7.2) [M⁻¹ s⁻¹]	Ki ([5]; cathepsin B, pH 7.2) [µM]	IC50 [5, 15] [µM]	IC50 ([6]; pH 4.6) [µM]	IC50 ([6]; pH 7.2) [µM]	fold more potent for cathepsin B than cathepsin C (IC50) ([6]; pH 7.2) [fold]	IC50 ([7]; pH 4.6, without pre-incubation) [µM]	IC50 ([7]; pH 7.2, without pre-incubation) [µM]	% inhibition [8]	IC50 ([8]; pH 4.6, without pre-incubation) [µM]	IC50 ([8]; pH 7.2, without pre-incubation) [µM]	IC50 [9] [µM]	IC50 ([10]; pH 4.6) [µM]	IC50 ([10]; pH 7.2) [µM]	IC50 ([11]; Cathepsin V, pH 7.2) [µM]	further results
CCCNC(=O)[C@H]1O[C@@H]1C(=O)N[C@H](C(=O)N1CCC[C@H]1C(=O)O)[C@@H](C)CC [CA-074, reference compound]	completely inhibited	–	–	–	–	–	–	–	–	–	–	–	–	–	–	–	–	–	–	–	–
Cc1cc(=O)oc2cc(NC(=O)[C@H](CCCCN)NC(=O)[C@H](CCCNC(=N)N)NC(=O)OCc3ccccc3)ccc12 [Z-Arg-Lys-AMC] (Cbz-Arg-Lys-{AMC})	–	7.8	–	–	–	–	–	–	–	–	–	–	–	–	–	–	–	–	–	–	substrate activity for cathepsin L ([3]; pH 7.2): no activity; substrate activity for cathepsin V ([4]; pH 7.2): no activity
Cc1cccc(C)c1C(=O)OCC(=O)[C@H](CCCCN)NC(=O)[C@H](CCCN=C(N)N)NC(=O)OCc1ccccc1 [Z-Arg-Lys-AOMK]	completely inhibited	–	1800	15	1.5	110000	0.13 ± 0.05	0.02 ± 0.0083	> 16	0.85	43	> 16	> 16	no inhibition	> 16	> 16	> 16	> 16	2.2	0.44	reduction of cathepsin B activity with Z-Phe-Arg-AMC as substrate ([5]; pH 4.6): 5%; reduction of cathepsin B activity with Z-Phe-Arg-AMC as substrate ([5]; pH 7.2): 93%; IC50 ([5]; cathepsin B, pH 6.8): 0.022 µM; fold greater potency at pH 7.2 compared to pH 4.6 (KI values) ([5]; cathepsin B, ratio of KI at pH 4.6 and pH 7.2): 115 fold; inhibition at 16 μM ([7]; pH 4.6, at 16 μM inhibitor): no inhibition; fold more potent for cathepsin B than cathepsin S (IC50) ([10]; pH 7.2): 110 fold; fold more potent for cathepsin B than cathepsin V (IC50) ([11]; pH 7.2): 22 fold; IC50 [12]: > 16 µM; cell permeability [13]: cell permeable
Cc1cc(=O)oc2cc(NC(=O)[C@H](CCCCN)NC(=O)[C@H](CCC(=O)O)NC(=O)OCc3ccccc3)ccc12 [Z-Glu-Lys-AMC] (Cbz-Glu-Lys-{AMC})	–	4.6	–	–	–	–	–	–	–	–	–	–	–	–	–	–	–	–	–	–	substrate activity for cathepsin L [3, 16]: no activity; substrate activity for cathepsin V [4, 16]: no activity
Cc1cccc(C)c1C(=O)OCC(=O)C(CCCCN)NC(=O)C(CCC(=O)O)NC(=O)OCc1ccccc1 (stereo not drawn) [Z-Glu-Lys-AOMK]	–	–	2000	7.9	1.1	8200	2.3	0.32 ± 0.045	8.6	12	38	> 16	> 16	10%	> 16	> 16	> 16	> 16	> 16	> 16	% inhibition ([9]; pH 4.6, at 16 μM (16,000 nM) inhibitor): 23%; % inhibition ([10]; pH 4.6): 26%; % inhibition ([10]; pH 7.2): 30%; IC50 ([11]; Cathepsin V, pH 4.6): 1.9 µM; % inhibition ([11]; Cathepsin V, pH 7.2, at 16 μM (16,000 nM) inhibitor): 10%; IC50 [12]: > 16 µM
Cc1cc(=O)oc2cc(NC(=O)C(CCCN=C(N)N)NC(=O)C(Cc3ccccc3)NC(=O)OCc3ccccc3)ccc12 (stereo not drawn) [Z-Phe-Arg-AMC, reference compound] (Cbz-Phe-Arg-{AMC}; configuration not given here)	–	–	–	–	–	–	–	–	–	–	–	–	–	–	–	–	–	–	–	–	substrate activity for cathepsin L [3, 16]: cleaved; substrate activity for cathepsin V [4, 16]: cleaved
